Screening results from PubChem BioAssay.
In the library only some 3.7% were active in any assay of this set; here they are far more common.
OX1R antag-1: antagonists of human orexin 1 receptor | O43613 | CHO/OX1R cells, Fluo-8 calcium fluorescence, orexin A | inhibition, % at 5 µM | 0.43% of 330,000 active;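 active = inhibition above its plate's threshold, mean inhibition of all tested compounds on the plate plus 3 SD, cut at about 37% in these data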;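 also: 0% = orexin A challenge wells and 100% = SB-334867-A antagonist wells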
EP2 modulator: modulators of human EP2 prostaglandin E2 receptor; P43116; EP2-expressing cells, cAMP HTRF FRET, PGE2 co-stimulation; induction, % at 25 µM; 0.83% of 260,000 active; AID 940;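 active = compounds whose cAMP rise, as percent of the full-agonist control response, exceeds 60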;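 also: rat C6 glioma line stably carrying human EP2 under a CMV promoter; the protocol text gives 20 µM as final concentration; 100% = response of wells given 1 µM PGE2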
Target sequence (P43116 whole entry, looked up): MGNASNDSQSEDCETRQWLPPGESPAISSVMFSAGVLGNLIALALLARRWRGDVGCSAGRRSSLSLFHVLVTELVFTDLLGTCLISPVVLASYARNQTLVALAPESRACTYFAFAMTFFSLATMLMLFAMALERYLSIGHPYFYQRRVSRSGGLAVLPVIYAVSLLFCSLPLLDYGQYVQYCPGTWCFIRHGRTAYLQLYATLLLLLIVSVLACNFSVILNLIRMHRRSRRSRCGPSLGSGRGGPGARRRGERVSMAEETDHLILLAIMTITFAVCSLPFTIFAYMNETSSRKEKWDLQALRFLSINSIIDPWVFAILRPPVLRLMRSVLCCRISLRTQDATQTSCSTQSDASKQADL
PGE2 EP2 inh: EP2 receptor (human) inhibition | P43116 | C6 glioma cells expressing human EP2, cAMP TR-FRET; cells stimulated with saturating PGE2 | inhibition, % at 25 µM | 0.52% of 260,000 active;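 active = percent inhibition above 40 after rounding to a whole number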;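 also: rat C6 glioma host cells with rolipram phosphodiesterase inhibitor present; the protocol text gives 20 µM as final concentration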
OX1R antag-2: blocks the human orexin 1 receptor | O43613 | OX1R-expressing cells, FRET antagonist read-out | inhibition, % at 6.6 µM | 1.8% of 330,000 active | AID 485270; in the data active = inhibition mostly above about 38%, no sharp cut-off; inactive = mostly below about 40%;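 also: 0% = agonist challenge alone and 100% = reference antagonist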
GPR7 antag: antagonists of human GPR7 (neuropeptides B/W receptor 1) | P48145 | GPR7-expressing cells, fluorescence antagonist assay | inhibition, % at 4.4 µM | 1.1% of 290,000 active; in the data active = inhibition above about 16%, passing the limit was not always enough;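 also: cells stimulated with the agonist NPW; 0% = agonist with vehicle and 100% = vehicle without agonist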
Target sequence (P48145 whole entry, looked up): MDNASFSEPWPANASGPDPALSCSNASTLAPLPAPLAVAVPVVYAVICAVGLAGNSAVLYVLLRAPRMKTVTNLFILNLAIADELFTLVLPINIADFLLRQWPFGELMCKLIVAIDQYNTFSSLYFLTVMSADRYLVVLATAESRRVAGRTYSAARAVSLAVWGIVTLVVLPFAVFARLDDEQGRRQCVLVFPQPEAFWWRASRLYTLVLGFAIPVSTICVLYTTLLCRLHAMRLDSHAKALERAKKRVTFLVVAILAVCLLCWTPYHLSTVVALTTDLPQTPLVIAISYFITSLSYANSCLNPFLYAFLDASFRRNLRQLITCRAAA
CHO parental Ca: counter-screen: ATP calcium response change in parental CHO cells; 0.63% of 330,000 active; AID 463079; inhibition, % at 5.6 µM; parental CHO-K1, ATP-induced calcium, Fluo-8 fluorescence;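 active = inhibition above that plate's mean sample inhibition plus 3 SD, cut at about 26% in these data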;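 also: 0% = ATP-challenged DMSO wells and 100% = DMSO wells without ATP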
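Material: Parental CHO cells | Reagent: ATP | Compound dosing: Single nominal dose of 5.6 µM per compound | Detection: Intracellular calcium via Fluo-8 no-wash fluorescent dye | Read-out: % inhibition of ATP-induced calcium mobilization | Benchmarks: Low control ATP plus DMSO, high control DMSO only | Replicates: Singlicate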
* = called active by the depositor; ! = not confirmed by another sample.

Screening COC(=O)CCc1c(C)c(C#N)c2nc3ccccc3n2c1N1CCOCC1 returned EP2 modulator -54.8 and PGE2 EP2 inh 7.3.
Screening N#CCCN(Cc1cccnc1)S(=O)(=O)c1ccc2ccccc2c1 returned OX1R antag-1 1.6, OX1R antag-2 -1.4 and CHO parental Ca -6.5.
Screening Cc1cc(C)c2[nH]c(=O)c(CN(CCCO)Cc3nnnn3C3CCCCC3)cc2c1 returned EP2 modulator 4.7 and PGE2 EP2 inh 7.1.
O=S(=O)(c1ccc(NCc2ccc(F)cc2)nc1)N1CCCC1 was read as OX1R antag-1 -16.2, EP2 modulator -45.6, PGE2 EP2 inh 2.6, OX1R antag-2 18.5, GPR7 antag -3.4 and CHO parental Ca -16.4.
For COC(=O)c1sc(S(=O)(=O)NC(Cc2ccccc2)C(=O)O)c(C(=O)OC)c1C (centres undefined) the results were OX1R antag-1 12.7, OX1R antag-2 31.7* and CHO parental Ca -5.1.
Screening N#Cc1cc2ccccc2nc1SCC(=O)Nc1nc(-c2ccccc2)cs1 returned EP2 modulator -21.4 and PGE2 EP2 inh 10.1.
Screening Cc1ccc(OCC(=O)N2N=C(C(F)(F)F)CC2(O)C(C)(C)C)cc1C (centres undefined) returned OX1R antag-1 29.7, EP2 modulator 24.8, PGE2 EP2 inh 4.5, OX1R antag-2 28.9, GPR7 antag 4.2 and CHO parental Ca 80.0*.
`CC(C)Sc1nc(N2CCCC2)c2c(c1C#N)CC(C)(C)OC2` gave OX1R antag-1 -25.9, EP2 modulator 63.2*, PGE2 EP2 inh 15.5, OX1R antag-2 43.3, GPR7 antag -11.6 and CHO parental Ca -20.5.
Screening N#Cc1nc(-c2ccccc2F)oc1N1CCCCC1 returned OX1R antag-1 -17.4, OX1R antag-2 21.8, GPR7 antag -14.3 and CHO parental Ca 5.7.
CCn1c2cc(C)oc2c2cnn(Cc3ccc(F)cc3)c(=O)c21 was read as EP2 modulator 13.5.
`Cc1cccc(OCc2nc(C#N)c(N3CC(C)CC(C)C3)o2)c1` (centres undefined) gave OX1R antag-1 -39.5, EP2 modulator -9.9, PGE2 EP2 inh 8.4, OX1R antag-2 8.5, GPR7 antag 20.9* and CHO parental Ca 37.9*.
For Cc1ccc(S(=O)(=O)N2CCC(=O)N(CCOCc3ccc(C(F)(F)F)cc3)CC2)cc1 the results were OX1R antag-1 -20.4, EP2 modulator -4.5, PGE2 EP2 inh 9.9, OX1R antag-2 44.8, GPR7 antag -5.8 and CHO parental Ca 49.2*.
Screening COc1cccc(C(=O)NC2CC3CCC(C2)N3Cc2ccccc2)c1 (centres undefined) returned OX1R antag-1 -13.4, OX1R antag-2 3.2, GPR7 antag -15.1 and CHO parental Ca -11.7.
Screening COc1cc(OC)cc(C(=O)NCCNc2nc3cc(C)cc(C)c3cc2C#N)c1 returned OX1R antag-1 2.9, OX1R antag-2 53.1*, GPR7 antag -25.7 and CHO parental Ca -24.2.
For O=c1c2ccccc2nc2c3ccccc3cnn12 the results were OX1R antag-1 -18.6, EP2 modulator -23.0, PGE2 EP2 inh 7.4, OX1R antag-2 41.2*, GPR7 antag -9.7 and CHO parental Ca -9.8.
`COc1ccc([C@@H]2CC=C(C(=O)O)[C@H](c3ccc(Br)cc3)N2S(=O)(=O)c2ccccc2C)cc1` gave OX1R antag-1 -13.6, OX1R antag-2 52.5* and CHO parental Ca -19.1.
CCOC(=O)[C@H]1[C@H]2COc3cc(OC)ccc3[C@@H]2N2C(=O)c3cc(C)ccc3NC(=O)[C@@]12C was read as OX1R antag-1 -17.6, OX1R antag-2 12.9 and CHO parental Ca -20.3.
`COc1ccc(CCNC(=O)c2cccs2)cc1OC` gave OX1R antag-1 2.8, EP2 modulator 10.1, PGE2 EP2 inh 3.0, OX1R antag-2 10.1, GPR7 antag -1.7 and CHO parental Ca -0.9.
Screening COc1ccc(-c2cn(-c3ccc(OC)cc3)c3[n+]2-c2ccccc2CC3)cc1 returned OX1R antag-1 -9.0, EP2 modulator -13.4, PGE2 EP2 inh 3.3, OX1R antag-2 -12.6, GPR7 antag 24.4* and CHO parental Ca -3.3.
`CCCCCCCCCCCCCCCCn1cc[n+](CC(C)=O)c1` gave EP2 modulator -41.3, PGE2 EP2 inh 7.1 and GPR7 antag -5.1.
Screening O=C(Nc1cccc(F)c1)C1CCN(S(=O)(=O)c2cnc[nH]2)CC1 returned OX1R antag-1 -37.1, OX1R antag-2 11.3, GPR7 antag -4.5 and CHO parental Ca 5.8.
Screening N#C/C(=C\c1ccc(Cl)cc1)c1nc(-c2ccco2)cs1 returned OX1R antag-1 -10.5, EP2 modulator 38.0, PGE2 EP2 inh 1.1, OX1R antag-2 6.5, GPR7 antag -4.9 and CHO parental Ca -0.2.
CCC(=O)Nc1ccc(S(=O)(=O)Nc2ccccn2)cc1 was read as OX1R antag-1 -21.8, EP2 modulator 8.1, PGE2 EP2 inh 9.1, OX1R antag-2 17.2, GPR7 antag -7.3 and CHO parental Ca -10.3.
COc1ccc(CCNC(=O)c2ccccc2C(=O)NCCc2ccc(OC)c(OC)c2)cc1OC was read as OX1R antag-1 -4.3, OX1R antag-2 49.8* and CHO parental Ca -11.8.
O=C(NCCCn1ccnc1)c1cc2cc([N+](=O)[O-])ccc2oc1=O was read as OX1R antag-1 -8.0, EP2 modulator 12.6, PGE2 EP2 inh 10.6, OX1R antag-2 69.3*, GPR7 antag -10.2 and CHO parental Ca 1.2.
For N=c1oc2cc(O)ccc2cc1C(=O)Nc1ccc(F)cc1 the results were OX1R antag-1 -13.2, OX1R antag-2 3.5, GPR7 antag 2.6 and CHO parental Ca -3.4.
`COc1cccc(N=Nc2ccc3cccnc3c2O)c1` gave OX1R antag-1 53.0*, OX1R antag-2 14.7, GPR7 antag 3.9 and CHO parental Ca 83.1*.
For CCC(C)NC(=O)Cc1cn(C)c2ccccc12 (centres undefined) the results were OX1R antag-1 -22.2, EP2 modulator -17.1, PGE2 EP2 inh 9.8, OX1R antag-2 2.8, GPR7 antag -1.9 and CHO parental Ca -8.9.
Screening COc1ccccc1CC(=O)Nc1cccc(C(=O)Nc2nccs2)c1 returned OX1R antag-1 -11.7, EP2 modulator -23.5, PGE2 EP2 inh 4.9, OX1R antag-2 49.0*, GPR7 antag -6.2 and CHO parental Ca -15.6.
Screening Cc1[nH]c(=O)[nH]c(=O)c1/C=N/NC(=O)[C@H](C)NC(=O)OC(C)(C)C returned OX1R antag-1 -1.9, EP2 modulator -4.9, PGE2 EP2 inh 22.6, OX1R antag-2 19.8, GPR7 antag -9.1 and CHO parental Ca -8.6.
